Among the data in ChEMBL document CHEMBL1122130, “Nonsteroidal antiinflammatory agents. 1. 10,11-Dihydro-11-oxodibenz[b, f]oxepinacetic acids and related compounds” (J Med Chem, 1982) are ED50, UD50 and LD50 values, retold here.

The species entered for one data set is Mus musculus. Kind of data set: Effective dose for analgesic activity in mice. It is filed as functional. In outline:
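Female ddN mice (18-22 g; 5-15 per dose) received compound in 0.5% aqueous tragacanth. Writhing was induced by intraperitoneal 0.03% phenylquinone, and writhes were counted over 15 min. ED50 was calculated by Litchfield–Wilcoxon.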

In data set [1] the test system is Rattus norvegicus. Kind of data set: Effective dose for antiinflammatory activity in carrageenan paw edema assay in rats after oral administration. The format is functional. In outline: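 Male Wistar rats (120-150 g; 5-10 per dose) were dosed orally in 0.5% aqueous tragacanth. Edema was induced by subcutaneous injection of 1% aqueous carrageenan into the left hind paw.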
(In general: The carrageenan paw model is a standard test of acute inflammation.)

The test system of data set [2] is Rattus norvegicus. As to the kind of experiment: Compound was evaluated for the induction no of gastric ulcers in rats when administered perorally. It is filed as functional, Stomach. An outline of the steps: (§1)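 Male Wistar rats were fasted 24 h and given compound once orally in 0.5% aqueous tragacanth. Stomachs were removed 6 h later and examined macroscopically. UD50 (dose causing ulcers in 50% of rats) was taken from each compound's regression line.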

A short description of data set [3]: Lethal dose determined in rats when administered perorally. The format is toxicity, organism-based. Particulars: rat, in vivo, po. An outline of the steps:
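Male Wistar rats (150-230 g), dosed orally with compound dissolved or suspended in 0.5% aqueous tragacanth. LD50 taken from mortality over 7 days and calculated by the Litchfield-Wilcoxon method.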

The subject of data set [4] is Rattus norvegicus. Kind of data set: Compound was evaluated for the induction of gastric ulcers in rats after oral administration. It is filed as functional. Particulars: Stomach. In outline: as §1
The species entered for data set [5] is Rattus norvegicus. Kind of data set: Antipyretic activity measured as yeast induced fever assay in rats. The format is functional. An outline of the steps: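 Male Wistar rats (350-500 g); hyperthermia induced by subcutaneous injection of 15% yeast suspension. Test compounds dissolved or suspended in 0.5% aqueous tragacanth and administered. ED50 calculated by the Litchfield–Wilcoxon method.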

Data set [6] concerns Rattus norvegicus. Kind of data set: compound was evaluated for the induction no of gastric ulcers in rats when administered perorally. The format is functional, Stomach. An outline of the steps: as §1
The species named for data set [7] is Rattus norvegicus. As to the kind of experiment: Analgesic activity measured as silver nitrate induced arthritic pain in rats. The format is functional. In outline:
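Pain in the arthritic rat paw was provoked with silver nitrate. Compounds were given in 0.5% aqueous tragacanth, and ED50 was calculated by the Litchfield–Wilcoxon method.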

Some results are limits rather than exact numbers.

On to `O=C(O)Cc1ccc2c(c1)C(=O)Cc1cc(F)ccc1O2`, for which the ED50 in the data set listed under Mus musculus is over 100 mg/kg; in the data set with Rattus norvegicus [1], at least 80 mg/kg.

Consider `O=C(O)Cc1ccc2c(c1)C=Cc1ccc(Cl)cc1O2`, for which the ED50 in the data set filed under Mus musculus was 9.53 mg/kg; with Rattus norvegicus [1], 61.4 mg/kg.

As to `O=C(O)Cc1ccc2c(c1)C(O)Cc1cc(F)ccc1O2` (stereo not given), the ED50 in the data set listed under Mus musculus is over 100 mg/kg; in the data set on Rattus norvegicus [1] it was over 80 mg/kg.

As for `O=C(O)Cc1ccc2c(c1)Oc1ccccc1NC2=O`, the ED50 in the data set filed under Mus musculus was over 100 mg/kg; in the data set on Rattus norvegicus [1], over 80 mg/kg.

As to `O=C(O)Cc1ccc2c(c1)C(O)Cc1cc(Cl)ccc1O2` (stereo not given), the ED50 in the data set filed under Mus musculus was over 100 mg/kg; with Rattus norvegicus [1], over 80 mg/kg.

`O=C(O)Cc1ccc2c(c1)Oc1ccccc1CC2=O`: the ED50 in the data set filed under Mus musculus is at least 100 mg/kg; in the data set with Rattus norvegicus [1] it was 56.9 mg/kg.

As for `Cc1ccc2c(c1)CC(=O)c1cc(C(C)C(=O)O)ccc1S2` (stereo not given), the 50% effect level in the data set listed under Mus musculus (ED50) was put at a dose of 3.1 mg/kg. This molecule displayed a UD50 with Rattus norvegicus [2] of 11.3 mg/kg. The LD50 in data set [3] was over 100 mg/kg.

`O=C(O)Cc1ccc2c(c1)C(O)Cc1ccccc1O2` (stereo not given): the ED50 in the data set filed under Mus musculus is 44.6 mg/kg; with Rattus norvegicus [1], 24.3 mg/kg.

In the case of `Cc1ccc2c(c1)C=Cc1cc(CC(=O)O)ccc1O2`, the ED50 in the data set filed under Mus musculus is over 100 mg/kg; with Rattus norvegicus [1], over 80 mg/kg.

Take `O=C(O)Cc1ccc2c(c1)C(=O)Cc1cc(Cl)ccc1O2`: the results for the ED50 in the data set listed under Mus musculus and in the data set on Rattus norvegicus [1] were at least 100 mg/kg and at least 80 mg/kg, respectively.

Turning to `Cc1ccc2c(c1)CC(O)c1cc(CC(=O)O)ccc1O2` (stereo not given), the ED50 in the data set listed under Mus musculus is over 100 mg/kg; in the data set with Rattus norvegicus [1], over 80 mg/kg.

For the molecule `O=C(O)Cc1ccc2c(c1)C(=O)Cc1ccccc1O2`, the ED50 in the data set filed under Mus musculus worked out at 34.4 mg/kg; with Rattus norvegicus [1] it was 10.8 mg/kg.

For `CC(C(=O)O)c1ccc2c(c1)C(=O)Cc1ccccc1O2` (stereo not given), the ED50 in the data set listed under Mus musculus was 17.8 mg/kg.

With `CC(C(=O)O)c1ccc2c(c1)C(=O)Nc1ccccc1O2` (stereo not given), the ED50 in the data set listed under Mus musculus was over 100 mg/kg; with Rattus norvegicus [1], over 80 mg/kg.

On to `O=C(O)Cc1ccc2c(c1)C=Cc1ccccc1O2`, for which the ED50 in the data set filed under Mus musculus is over 100 mg/kg; in the data set on Rattus norvegicus [1] it was 28.3 mg/kg.

On to `Cc1ccc2c(c1)CC(=O)c1cc(CC(=O)O)ccc1O2`, for which, in the data set filed under Mus musculus, the 50% effect level (ED50) was put at a dose of 13.8 mg/kg.

Consider `O=C(O)Cc1ccc2c(c1)C=Cc1cc(Cl)ccc1O2`, for which the figures for the median effective dose (ED50) in the data set filed under Mus musculus and with Rattus norvegicus [1] were over 100 mg/kg and over 80 mg/kg, respectively.

As for `O=C(O)Cc1ccc2c(c1)C(=O)Cc1ccc(Cl)cc1O2`, the figures for the 50% effective dose (ED50) in the data set filed under Mus musculus and with Rattus norvegicus [1] were over 100 mg/kg and at least 80 mg/kg, respectively.

For the molecule `O=C(O)Cc1ccc2c(c1)C(=O)Nc1ccccc1O2`, the ED50 in the data set listed under Mus musculus was over 100 mg/kg; in the data set with Rattus norvegicus [1] it was over 80 mg/kg.

For `CC(C(=O)O)c1ccc2c(c1)C(O)Cc1ccccc1O2` (stereo not given), the figures for the ED50 in the data set listed under Mus musculus and with Rattus norvegicus [1] were over 100 mg/kg and over 80 mg/kg, respectively.

With `O=C(O)Cc1ccc2c(c1)Oc1ccccc1CC2O` (stereo not given), the ED50 in the data set listed under Mus musculus was over 100 mg/kg; in the data set with Rattus norvegicus [1], over 80 mg/kg.

As to `Cc1ccc2c(c1)C=Cc1cc(C(C)C(=O)O)ccc1S2` (stereo not given), the ED50 in the data set listed under Mus musculus is over 100 mg/kg; in the data set with Rattus norvegicus [1] it was over 80 mg/kg.

In the case of `O=C(O)Cc1ccc2c(c1)C(O)Cc1ccc(Cl)cc1O2` (stereo not given), the ED50 in the data set listed under Mus musculus is over 100 mg/kg; with Rattus norvegicus [1] it was over 80 mg/kg.

Consider `O=C(O)Cc1ccc2c(c1)C=Cc1cc(F)ccc1O2`, for which the figures for the ED50 in the data set filed under Mus musculus and with Rattus norvegicus [1] were over 100 mg/kg and over 80 mg/kg, respectively.

Turning to `O=C(O)Cc1ccc2c(c1)Oc1ccccc1C=C2`, the ED50 in the data set listed under Mus musculus is over 100 mg/kg; with Rattus norvegicus [1] it was over 80 mg/kg.

Take `CC(C(=O)O)c1ccc2c(c1)C=Cc1ccccc1O2` (stereo not given): the ED50 was over 100 mg/kg in the data set filed under Mus musculus and at least 80 mg/kg with Rattus norvegicus [1].

As to `Cc1ccc2c(c1)C=Cc1cc(C(C)C(=O)O)ccc1O2` (stereo not given), the ED50 is over 100 mg/kg in the data set listed under Mus musculus and over 80 mg/kg in the data set with Rattus norvegicus [1].

`Cc1ccc2c(c1)CC(O)c1cc(C(C)C(=O)O)ccc1S2` (stereo not given): the median effective dose (ED50) in the data set filed under Mus musculus was over 100 mg/kg; in the data set on Rattus norvegicus [1], over 80 mg/kg.

Take `Cc1ccc2c(c1)CC(O)c1cc(C(C)C(=O)O)ccc1O2` (stereo not given): the ED50 in the data set listed under Mus musculus was over 100 mg/kg; in the data set on Rattus norvegicus [1] it was over 80 mg/kg.

`Cc1ccc2c(c1)CC(=O)c1cc(C(C)C(=O)O)ccc1O2` (stereo not given) [BERMOPROFEN]: the 50% effective dose (ED50) in the data set filed under Mus musculus amounted to 6.51 mg/kg; in the data set on Rattus norvegicus [4] it was 13.8 mg/kg. This molecule also displayed an LD50 in data set [3] of 147 mg/kg.

As to `COc1ccc2c(c1)c(CC(=O)O)c(C)n2C(=O)c1ccc(Cl)cc1` [INDOMETHACIN], the ED50 came to 0.22 mg/kg in the data set filed under Rattus norvegicus [5], 0.62 mg/kg in the data set filed under Mus musculus and 4.3 mg/kg in the data set filed under Rattus norvegicus [7]. In the data set on Rattus norvegicus [6], this molecule yielded a UD50 of 8 mg/kg. This molecule yielded an LD50 in data set [3] of 18.5 mg/kg.

The term ED50 denotes the dose that gives a 50% effect, or the effect in half of the subjects. By LD50 is commonly meant the dose expected to kill half of the subjects tested.
